Experiment [1] deals with Pseudomonas aeruginosa. Description: Antibacterial activity against Pseudomonas aeruginosa PA694 in CD-1 mouse model of thigh infection assessed as reduction in log10CFU per gram of thigh at 15 mg/kg, iv bid administered 2 to 12 hrs of post-infection measured after 24 hrs relative to untreated control. In kind it is functional. The essentials:
(§1)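 Groups of 5 female specific-pathogen-free CD-1 mice, 22 ± 2 g. Right thigh inoculated intramuscularly with 3-5 x 10^6 CFU/mouse of P. aeruginosa PA694 (UTI isolate). Dosed IV at 5, 15 or 40 mg/kg at 2 and 12 h post-infection. Thigh muscle harvested at 24 h post-infection, homogenized in PBS (pH 7.4), plated on Brain Heart Infusion agar + 0.5% charcoal. Log10 CFU per gram thigh compared with 24 h untreated control.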

Experiment [2] relates to Pseudomonas aeruginosa. Description: Antibacterial activity against Pseudomonas aeruginosa PA694 in CD-1 mouse model of thigh infection assessed as reduction in log10CFU per gram of thigh at 40 mg/kg, iv bid administered 2 to 12 hrs of post-infection measured after 24 hrs relative to untreated control. In kind it is functional. The essentials: as §1
The test system of experiment [3] is Pseudomonas aeruginosa. Briefly: Antibacterial activity against Pseudomonas aeruginosa PA694 in CD-1 mouse model of thigh infection administered as iv bid for 2 to 12 hrs of post-infection measured after 24 hrs. In kind it is functional. The essentials: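 Female specific-pathogen-free CD-1 mice (22 ± 2 g), groups of 5, inoculated intramuscularly into right thigh with 3-5 x 10^6 CFU/mouse P. aeruginosa PA694 (UTI isolate). IV dosing at 5, 15 and 40 mg/kg at 2 and 12 h post-infection. Thigh muscle harvested at 24 h, homogenized in PBS pH 7.4, plated on Brain Heart Infusion agar + 0.5% charcoal; CFU/g thigh vs untreated controls; Mann-Whitney.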

Experiment [4] relates to Pseudomonas aeruginosa. Briefly: Antibacterial activity against Pseudomonas aeruginosa PA694 in CD-1 mouse model of thigh infection assessed as reduction in log10CFU per gram of thigh at 5 mg/kg, iv bid administered 2 to 12 hrs of post-infection measured after 24 hrs relative to untreated control. In kind it is functional. The essentials: as §1
The next experiment concerns Klebsiella pneumoniae. Briefly: Antibacterial activity against gram-negative Klebsiella pneumoniae KP457 harboring blacTX-M-15 extended spectrum beta-lactamase gene by CLSI method. In kind it is functional. The essentials: (§2)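 CLSI broth microdilution MIC in fresh cation-adjusted Mueller Hinton broth, supplemented with defibrinated horse blood where appropriate. Compounds serially diluted in sterile deionized water. Runs accepted when comparator antibiotics against ATCC quality-control strains fell within recommended ranges.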

Experiment [5] has as its system Escherichia coli. Briefly: Antibacterial activity against gram-negative Escherichia coli EC155 harboring tet(A) by CLSI method. In kind it is functional. The essentials: as §2
The test system of experiment [6] is Stenotrophomonas maltophilia. Description: Antibacterial activity against gram-negative Stenotrophomonas maltophilia SM256 by CLSI method. In kind it is functional. The essentials: (§3)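 Broth microdilution MIC per CLSI in cation-adjusted Mueller Hinton broth, prepared fresh and held at 4 °C. Defibrinated horse blood added where appropriate. Compounds serially diluted in sterile deionized water. Strains from ATCC unless otherwise noted. Runs accepted when comparator antibiotics fell within QC ranges for ATCC quality control strains.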

The test system of experiment [7] is Pseudomonas aeruginosa. Description: Antibacterial activity against Pseudomonas aeruginosa PA1145 in BALB/c mouse model of lung infection assessed as reduction in log10CFU per gram of lung at 40 mg/kg, iv bid administered 2 to 12 hrs of post-infection measured after 24 hrs relative to untreated control. Type of experiment: functional. The essentials: (§4)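 Female BALB/c mice, 18 to 20 g, infected intranasally under light anesthesia with ~ 2 x 10^7 CFU/mouse of P. aeruginosa PA1145 (cystic fibrosis isolate) in 0.05 mL. Treatment at 2 and 12 h post-infection, IV, or intranasally for tobramycin; n = 6 per group. Lungs harvested 24 h after treatment began, homogenized, plated on MacConkey medium, incubated overnight at 37 °C in 5% CO2. CFU per gram lung compared with T = 24 h untreated control.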

Experiment [8] relates to Staphylococcus aureus. Briefly: Antibacterial activity against gram-positive Staphylococcus aureus SA101 by CLSI method. Type of experiment: functional. The essentials: as §3
The next experiment concerns Enterococcus faecium. Briefly: Antibacterial activity against gram-positive Enterococcus faecium EFm404 harboring tet(M) by CLSI method. Type of experiment: functional. The essentials: as §2
In the next experiment the test system is Burkholderia cenocepacia. Briefly: Antibacterial activity against gram-negative Burkholderia cenocepacia BC240 by CLSI method. Type of experiment: functional. The essentials:
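Defibrinated horse blood added where appropriate. Compounds serially diluted in sterile deionized water. Strains from ATCC unless otherwise noted. Runs accepted when comparator antibiotics fell within QC ranges for ATCC quality control strains.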

In experiment [9] the test system is Escherichia coli. Description: Antibacterial activity against gram-negative Escherichia coli EC107 by CLSI method. Type of experiment: functional. The essentials: as §3
The test system of a further experiment is Streptococcus pneumoniae. Description: Antibacterial activity against gram-positive Streptococcus pneumoniae SP160 harboring tet(M) by CLSI method. Type of experiment: functional. The essentials: as §2
Experiment [10] has as its system Pseudomonas aeruginosa. Briefly: Antibacterial activity against gram-negative Pseudomonas aeruginosa PA555 by CLSI method. In kind it is functional. The essentials:
as §3

Another experiment has as its system Enterobacter cloacae. Briefly: Antibacterial activity against gram-negative Enterobacter cloacae EC1603 harboring tet(A) by CLSI method. In kind it is functional. The essentials: as §2
A further experiment has as its system Acinetobacter baumannii. Briefly: Antibacterial activity against gram-negative Acinetobacter baumannii AB250 by CLSI method. In kind it is functional. The essentials:
as §3

The subject of experiment [11] is Staphylococcus aureus. Briefly: Antibacterial activity against gram-positive Staphylococcus aureus SA158 harboring tet(K) by CLSI method. In kind it is functional. The essentials:
as §2

Experiment [12] concerns Pseudomonas aeruginosa. Briefly: Antibacterial activity against Pseudomonas aeruginosa PA1145 in BALB/c mouse model of lung infection administered as iv bid for 2 to 12 hrs of post-infection measured after 24 hrs. Type of experiment: functional. The essentials: (§5)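 Female BALB/c mice (18–20 g) infected intranasally with ~2 x 10^7 CFU/mouse P. aeruginosa PA1145 (cystic fibrosis isolate) under light anesthesia. Dosing at 2 and 12 h post-infection, IV (compound, tigecycline, amikacin) or intranasal (tobramycin); n = 6 per group. Lungs harvested 24 h after treatment start, homogenized, plated on MacConkey agar, 37 °C overnight; CFU/g lung; Mann-Whitney vs T = 0 h or 24 h controls.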

The test system of experiment [13] is Staphylococcus aureus. Briefly: Antibacterial activity against gram-positive Staphylococcus aureus SA161 harboring tet(M) by CLSI method. In kind it is functional. The essentials:
as §2

The test system of a further experiment is Proteus mirabilis. Briefly: Antibacterial activity against gram-negative Proteus mirabilis PM385 by CLSI method. In kind it is functional. The essentials: as §3
The test system of the next experiment is Enterococcus faecalis. Briefly: Antibacterial activity against gram-positive Enterococcus faecalis EFs327 harboring tet(M) by CLSI method. Type of experiment: functional. The essentials:
as §2

For experiment [14], the system named is Pseudomonas aeruginosa. Briefly: Antibacterial activity against Pseudomonas aeruginosa PA1145 in BALB/c mouse model of lung infection assessed as reduction in log10CFU per gram of lung compound administered intranasally as bid for 2 to 12 hrs of post-infection measured after 24 hrs. Type of experiment: functional. The essentials: as §4
Experiment [15] relates to Pseudomonas aeruginosa. Description: Antibacterial activity against Pseudomonas aeruginosa PA694 in CD-1 mouse model of thigh infection assessed as reduction in log10CFU per gram of thigh administered intranasally as bid for 2 to 12 hrs of post-infection measured after 24 hrs. In kind it is functional.
Experiment [16] has as its system Pseudomonas aeruginosa. Description: Antibacterial activity against Pseudomonas aeruginosa PA1145 in BALB/c mouse model of lung infection assessed as reduction in log10CFU per gram of lung at 15 mg/kg, iv bid administered 2 to 12 hrs of post-infection measured after 24 hrs relative to untreated control. Type of experiment: functional. The essentials: as §4
Experiment [17] has as its system Pseudomonas aeruginosa. Description: Antibacterial activity against Pseudomonas aeruginosa PA1145 in BALB/c mouse model of lung infection assessed as reduction in log10CFU per gram of lung at 5 mg/kg, iv bid administered 2 to 12 hrs of post-infection measured after 24 hrs relative to untreated control. In kind it is functional. The essentials: as §4
The test system of experiment [18] is Pseudomonas aeruginosa. Description: Antibacterial activity against Pseudomonas aeruginosa PA1145 in BALB/c mouse model of lung infection administered intranasally as bid for 2 to 12 hrs of post-infection measured after 24 hrs. In kind it is functional. The essentials: as §5
Experiment [19] has as its system Pseudomonas aeruginosa. Description: Antibacterial activity against Pseudomonas aeruginosa PA1145 in BALB/c mouse model of lung infection assessed as reduction in log10CFU per gram of lung at 40 mg/kg, in bid administered 2 to 12 hrs of post-infection measured after 24 hrs relative to untreated control. In kind it is functional, organism-based. The essentials:
as §5

Molecules are shown by their SMILES. ≈ marks a conversion by molar mass, not a printed value. Calls of active or inactive are those of the source. The calls are words filed in the database; no cut-off is given here. Some results are limits rather than exact numbers.

By MIC is commonly meant the lowest concentration that inhibits growth of the organism. A lower MIC goes with inhibition by little substance.

In the case of `C[C@@H](O)[C@H]1C(=O)N2C(C(=O)O)=C(S[C@@H]3CN[C@H](C(=O)N(C)C)C3)[C@H](C)[C@H]12` [MEROPENEM], the Activity in the experiment on Pseudomonas aeruginosa [1] is given as 4.2 deltalog10CFU; in the experiment with Pseudomonas aeruginosa [2], 4.9 deltalog10CFU; in the experiment with Pseudomonas aeruginosa [4], 2.9 deltalog10CFU. In the experiment with Pseudomonas aeruginosa [3], this molecule had an MIC of 0.125 µg/mL (≈ 0.326 µM).
With `CN(C)c1cc(NC(=O)CNC(C)(C)C)c(O)c2c1C[C@H]1C[C@H]3[C@H](N(C)C)C(O)=C(C(N)=O)C(=O)[C@@]3(O)C(O)=C1C2=O` [TIGECYCLINE], the MIC in the experiment on Klebsiella pneumoniae is 1 µg/mL (≈ 1.71 µM); against Escherichia coli [5], 1 µg/mL (≈ 1.71 µM); in [6], 2 µg/mL (≈ 3.41 µM); in the experiment with Staphylococcus aureus [8], 0.0625 µg/mL (≈ 0.107 µM); against Enterococcus faecium it was 0.0312 µg/mL (≈ 0.0533 µM); in the experiment on Burkholderia cenocepacia it was 16 µg/mL (≈ 27.3 µM). Besides, the MIC against Escherichia coli [9] came out at 0.125 µg/mL (≈ 0.213 µM); against Streptococcus pneumoniae, 0.0156 µg/mL (≈ 0.0266 µM); in the experiment with Pseudomonas aeruginosa [10] it was 16 µg/mL (≈ 27.3 µM); in the experiment on Enterobacter cloacae it was 4 µg/mL (≈ 6.83 µM); against Acinetobacter baumannii it was 8 µg/mL (≈ 13.7 µM); against Staphylococcus aureus [11] it was 0.125 µg/mL (≈ 0.213 µM). The MIC against Pseudomonas aeruginosa [12] came out at 16 µg/mL (≈ 27.3 µM); against Staphylococcus aureus [13] it was 0.125 µg/mL (≈ 0.213 µM); with Proteus mirabilis, 4 µg/mL (≈ 6.83 µM); in the experiment with Enterococcus faecalis it was 0.125 µg/mL (≈ 0.213 µM). Also, in the experiment with Pseudomonas aeruginosa [7], the Activity is on record as 4.2 deltalog10CFU.
`CN(C)[C@@H]1C(O)=C(C(N)=O)C(=O)[C@@]2(O)C(O)=C3C(=O)c4c(O)cc([C@@H]5CCCN5)c(C(F)(F)F)c4C[C@H]3C[C@@H]12`: the MIC is 0.125 µg/mL (≈ 0.227 µM) in the experiment with Klebsiella pneumoniae; 2 µg/mL (≈ 3.63 µM) with Escherichia coli [5]; 1 µg/mL (≈ 1.81 µM) in [6]; 0.0625 µg/mL (≈ 0.113 µM) in the experiment with Staphylococcus aureus [8]; 0.25 µg/mL (≈ 0.453 µM) in the experiment with Enterococcus faecium; 8 µg/mL (≈ 14.5 µM) with Burkholderia cenocepacia. Further, the minimal inhibitory concentration (MIC) against Escherichia coli [9] was at most 0.0156 µg/mL; in the experiment with Streptococcus pneumoniae, at most 0.0156 µg/mL; in the experiment with Pseudomonas aeruginosa [10], 4 µg/mL (≈ 7.25 µM); in the experiment with Pseudomonas aeruginosa [3] it was 4 µg/mL (≈ 7.25 µM); in the experiment on Enterobacter cloacae, 8 µg/mL (≈ 14.5 µM); against Acinetobacter baumannii, 2 µg/mL (≈ 3.63 µM). The MIC against Staphylococcus aureus [11] was at most 0.0156 µg/mL; in the experiment with Pseudomonas aeruginosa [12], 2 µg/mL (≈ 3.63 µM); against Staphylococcus aureus [13], 4 µg/mL (≈ 7.25 µM); against Proteus mirabilis, 0.5 µg/mL (≈ 0.907 µM); with Enterococcus faecalis, 1 µg/mL (≈ 1.81 µM). For the same molecule, the Activity is 0.9 deltalog10CFU with Pseudomonas aeruginosa [1]; “Dose-dependent effect” in the experiment on Pseudomonas aeruginosa [14]; “Dose-dependent effect” in the experiment with Pseudomonas aeruginosa [15]; 3.7 deltalog10CFU in the experiment on Pseudomonas aeruginosa [7]; 1.9 deltalog10CFU in the experiment on Pseudomonas aeruginosa [2]; 0.4 deltalog10CFU with Pseudomonas aeruginosa [4]. The Activity in the experiment with Pseudomonas aeruginosa [16] amounted to 2.3 deltalog10CFU; in the experiment on Pseudomonas aeruginosa [17] it was 1.7 deltalog10CFU.
As for `NC[C@H]1O[C@H](O[C@H]2[C@H](O)[C@@H](O[C@H]3O[C@H](CO)[C@@H](O)[C@H](N)[C@H]3O)[C@H](N)C[C@@H]2N)[C@H](N)C[C@@H]1O` [TOBRAMYCIN], in the experiment with Pseudomonas aeruginosa [18], the MIC came out at 1 µg/mL (≈ 2.14 µM). In the experiment with Pseudomonas aeruginosa [19], the result was inactive.

The values are drawn from ChEMBL document CHEMBL4007456, “Heterocyclyl Tetracyclines. 1. 7-Trifluoromethyl-8-Pyrrolidinyltetracyclines: Potent, Broad Spectrum Antibacterial Agents with Enhanced Activity against Pseudomonas aeruginosa” (2017).
